The source of these data is ChEMBL document CHEMBL2424625, “Synthesis and structure-activity relationships of novel indazolyl glucocorticoid receptor partial agonists” (Bioorg Med Chem Lett, 2013).

In assay [1] the target is T1, Glucocorticoid receptor (Homo sapiens, UniProt P04150).
T1 sequence (P04150 whole entry): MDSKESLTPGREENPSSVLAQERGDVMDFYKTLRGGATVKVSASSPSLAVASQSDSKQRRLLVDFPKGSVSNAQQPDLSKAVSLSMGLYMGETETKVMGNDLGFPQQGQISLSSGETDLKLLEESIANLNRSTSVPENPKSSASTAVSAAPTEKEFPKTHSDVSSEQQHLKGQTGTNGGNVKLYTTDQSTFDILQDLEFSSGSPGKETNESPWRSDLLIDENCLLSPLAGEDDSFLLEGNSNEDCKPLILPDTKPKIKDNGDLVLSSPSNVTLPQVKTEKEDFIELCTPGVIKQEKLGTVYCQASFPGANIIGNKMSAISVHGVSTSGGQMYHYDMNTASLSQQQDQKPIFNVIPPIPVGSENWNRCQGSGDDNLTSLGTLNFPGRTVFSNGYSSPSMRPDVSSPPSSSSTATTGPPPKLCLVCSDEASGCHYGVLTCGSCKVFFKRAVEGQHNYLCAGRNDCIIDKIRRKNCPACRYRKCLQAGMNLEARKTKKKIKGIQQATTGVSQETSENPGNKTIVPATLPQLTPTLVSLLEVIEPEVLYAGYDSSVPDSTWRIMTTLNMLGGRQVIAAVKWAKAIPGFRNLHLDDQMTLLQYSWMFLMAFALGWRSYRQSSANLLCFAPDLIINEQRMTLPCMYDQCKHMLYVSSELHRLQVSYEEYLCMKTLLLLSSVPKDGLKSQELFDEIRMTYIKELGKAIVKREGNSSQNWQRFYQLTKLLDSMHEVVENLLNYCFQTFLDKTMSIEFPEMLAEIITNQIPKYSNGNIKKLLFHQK
Briefly: Transactivation activity at glucocorticoid receptor ligand binding domain (unknown origin) expressed in human Hela cells co-expressing GAL4 DNA binding domain assessed as NP-1-stimulated GRE activation by luciferase reporter gene assay. The assay is classed as cell-based. (In a reporter assay the amount or activity of a reporter protein is the signal.)

Assay [2] concerns the target T2, Glucocorticoid receptor (Homo sapiens) (UniProt P04150).
T2 sequence (whole entry): T1 sequence (P04150 whole entry)
The experiment in a line: Transactivation activity at glucocorticoid receptor ligand binding domain (unknown origin) expressed in human Hela cells co-expressing GAL4 DNA binding domain assessed as NP-1-stimulated GRE activation by luciferase reporter gene assay relative to dexamethasone. The assay is classed as cell-based. In short, it runs like this: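 HeLa line (NP-1) stably transfected with a GR-LBD chimera cloned into a GAL4 luciferase reporter was run in agonist mode. Direct GR-LBD activation was read as increased luciferase activity. […] Values are means of two or more experiments in triplicate.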

Assay [3] has as its target T2, Glucocorticoid receptor (Homo sapiens). The experiment in a line: Transrepression activity at glucocorticoid receptor in human A549 cells assessed as inhibition of IL1beta-stimulated NFkappaB-dependent E-selectin transcription by luciferase reporter gene assay relative to dexamethasone. The assay is classed as cell-based. Summed up:
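In A549 lung epithelial cells, NFkB activity was induced with IL-1β (0.5 ng/ml). Inhibition was quantitated as decreased luciferase activity. […] Values are means of two or more experiments in triplicate.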

Assay [4] concerns the target T1, Glucocorticoid receptor. Briefly: Transrepression activity at glucocorticoid receptor in human A549 cells assessed as inhibition of IL1beta-stimulated NFkappaB-dependent E-selectin transcription by luciferase reporter gene assay. The assay is classed as cell-based.
For assay [5], the target named is T2, Glucocorticoid receptor (Homo sapiens). Briefly: Transrepression activity at glucocorticoid receptor in human A549 cells assessed as inhibition of PMA-stimulated AP1 response element by luciferase reporter gene assay relative to dexamethasone. The assay is classed as cell-based. Summed up: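 Transrepression of AP-1 was run in A549 lung epithelial cells. […] Values are means of two or more experiments in triplicate.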

Assay [6] concerns the target T1, Glucocorticoid receptor. Briefly: Transrepression activity at glucocorticoid receptor in human A549 cells assessed as inhibition of PMA-stimulated AP1 response element by luciferase reporter gene assay. The assay is classed as cell-based.
Assay [7] deals with T1, Glucocorticoid receptor. The experiment in a line: Binding affinity to glucocorticoid receptor (unknown origin) by fluorescence assay.
For assay [8], the target named is T2, Glucocorticoid receptor (Homo sapiens). The experiment in a line: Partial agonist activity at glucocorticoid receptor (unknown origin) by fluorescence assay.

Active and inactive are the calls of the source. No cut-off for these calls is given here.

For orientation: EC50 means the concentration that produces a half-maximal response. For orientation: Ki means a dissociation constant, usually derived from enzyme kinetics or from competition with a known ligand. A lower Ki goes with tighter binding. Turning to `CC(CNS(=O)(=O)CC(F)(F)F)[C@@H](c1ccccc1)c1ccc2c(cnn2-c2ccc(F)cc2)c1` (stereo partly drawn), the EC50 in assay [1] was determined as 26 nM; in assay [4], 0.66 nM; in assay [6], 5.2 nM. For the same compound, the Efficacy in assay [2] came out at 112%; in assay [3] it was 105%; in assay [5], 97%. Also, the affinity in assay [7] corresponds to a Ki of 1.34 nM.

Take `CC(C)(CNS(C)(=O)=O)[C@@H](c1ccccc1)c1ccc2c(cnn2-c2ccc(F)cc2)c1`: the EC50 in assay [1] came out at 148 nM; in assay [4], 19.1 nM; in assay [6], 20.5 nM. In addition, the Efficacy in assay [2] was 32%; in assay [3], 97%; in assay [5] it was 86%. Further, the Ki in assay [7] amounted to 0.53 nM.

Regarding `CC(CNC(=O)CC(F)(F)F)[C@@H](c1ccccc1)c1ccc2c(cnn2-c2ccc(F)cc2)c1` (single isomer, unassigned) [listing 1 of 2 here], the EC50 amounted to 374 nM in assay [1] and 52 nM in assay [6]. This compound displayed an inhibitory constant (Ki) in assay [7] of 2.3 nM.

`CC(C)C[C@@H](c1ccc2c(cnn2-c2ccc(F)cc2)c1)C(C)(C)CNC(=O)NC(C)(C)C`: the concentration giving a half-maximal response (EC50) was 126 nM in assay [1], 11.3 nM in assay [4] and 25 nM in assay [6]. In addition, the Efficacy in assay [2] worked out at 86%; in assay [3], 94%; in assay [5] it was 100%. For the same compound, in assay [7], the affinity, expressed as Ki, was 3.6 nM.

For `CC(C)(C)CC(=O)NCC(C)(C)[C@@H](c1ccccc1)c1ccc2c(cnn2-c2ccc(F)cc2)c1`, the half-maximal effective concentration (EC50) in assay [1] was more than 10000 nM; in assay [4], 138 nM; in assay [6] it was 215 nM. Further, the Efficacy in assay [3] is 46%; in assay [5], 62%. The same compound had a Ki in assay [7] of 1.9 nM.

As for `CC(C)(CNC(=O)NCC(F)(F)F)[C@@H](c1ccccc1)c1ccc2c(cnn2-c2ccc(F)cc2)c1`, the EC50 in assay [1] was more than 10000 nM; in assay [4] it was 393 nM; in assay [6], 252 nM. For the same compound, the Efficacy in assay [3] worked out at 55%; in assay [5], 66%. The same compound showed a Ki in assay [7] of 10.2 nM.

In the case of `CC(=O)NCC(C)(C)[C@@H](c1ccccc1)c1ccc2c(cnn2-c2ccc(F)cc2)c1`, the Efficacy in assay [3] was determined as 58%. Besides, the EC50 in assay [4] was 1150 nM; in assay [6] it was more than 5000 nM. In addition, in assay [7], the Ki came to 2.4 nM.

In the case of `CC(C)(CNC(=O)Cc1ccccc1)[C@@H](c1ccccc1)c1ccc2c(cnn2-c2ccc(F)cc2)c1`, the EC50 was 977 nM in assay [1] and 2520 nM in assay [6]. The Efficacy in assay [2] turned out to be 100%; in assay [5] it was 33%.

For `CC(CNS(C)(=O)=O)[C@@H](c1ccccc1)c1ccc2c(cnn2-c2ccc(F)cc2)c1` (stereo partly drawn), the EC50 stood at 24 nM in assay [1], 1.4 nM in assay [4] and 8.4 nM in assay [6]. Moreover, the Efficacy stood at 101% in assay [2], 105% in assay [3] and 100% in assay [5]. In addition, the affinity in assay [7] corresponds to a Ki of 0.93 nM.

With `CCS(=O)(=O)NCC(C)[C@@H](c1ccccc1)c1ccc2c(cnn2-c2ccc(F)cc2)c1` (stereo partly drawn), the half-maximal effective concentration (EC50) in assay [1] worked out at 12.8 nM; in assay [4] it was 1.8 nM; in assay [6] it was 4.3 nM. The Efficacy in assay [2] was determined as 111%; in assay [3], 100%; in assay [5] it was 96%. The compound further yielded a Ki in assay [7] of 0.87 nM.

Turning to `CCS(=O)(=O)NCC(C)(C)[C@@H](c1ccccc1)c1ccc2c(cnn2-c2ccc(F)cc2)c1`, the EC50 is 214 nM in assay [1], 15.6 nM in assay [4] and 28.8 nM in assay [6]. Further, the Efficacy stood at 19% in assay [2], 87% in assay [3] and 84% in assay [5]. Moreover, the Ki in assay [7] was found to be 0.72 nM.

Turning to `CC(CNC(=O)CC(F)(F)F)[C@@H](c1ccccc1)c1ccc2c(cnn2-c2ccc(F)cc2)c1` (single isomer, unassigned) [listing 2 of 2 here], the Efficacy in assay [2] came out at 52%; in assay [5], 84%.

On to `CC(CNC(=O)CC(F)(F)F)[C@@H](c1ccccc1)c1ccc2c(cnn2-c2ccc(F)cc2)c1` (stereo in doubt; 3i) [listing 1 of 2 here], for which the EC50 in assay [1] came out at 20.7 nM; in assay [6], 7.5 nM. Moreover, in assay [7], affinity was put at a Ki of 2.4 nM.

For the compound `CC(C)(CNS(=O)(=O)C1CC1)[C@@H](c1ccccc1)c1ccc2c(cnn2-c2ccc(F)cc2)c1`, the figures for the EC50 in assay [1], in assay [4] and in assay [6] were 261 nM, 29.3 nM and 26.8 nM, respectively. Moreover, the Efficacy amounted to 19% in assay [2], 82% in assay [3] and 76% in assay [5]. Moreover, the Ki in assay [7] turned out to be 1.15 nM.

Regarding `CC(C)C[C@@H](c1ccc2c(cnn2-c2ccc(F)cc2)c1)C(C)(C)CNC(=O)CC(F)(F)F`, the EC50 came out at 262 nM in assay [1], 38 nM in assay [4] and 61 nM in assay [6]. Moreover, the values for the Efficacy in assay [2], in assay [3] and in assay [5] were 81%, 96% and 101%, respectively. This compound also returned a Ki in assay [7] of 1.3 nM.

Take `CCCS(=O)(=O)NCC(C)(C)[C@@H](c1ccccc1)c1ccc2c(cnn2-c2ccc(F)cc2)c1`: the EC50 was more than 10000 nM in assay [1], 86 nM in assay [4] and 143 nM in assay [6]. Also, the Efficacy in assay [3] is 63%; in assay [5], 66%. In assay [7], this compound returned a Ki of 1.51 nM.

On to `CC(C)(C)C(=O)NCC(C)(C)[C@@H](c1ccccc1)c1ccc2c(cnn2-c2ccc(F)cc2)c1`, for which the outcome in assay [8] was Active. Further, the EC50 in assay [1] stood at 394 nM; in assay [4] it was 23 nM; in assay [6] it was 78 nM. Besides, the Efficacy in assay [2] was 25%; in assay [3] it was 80%; in assay [5], 100%. In assay [7], this compound returned a Ki of 2 nM.

Take `CC(C)C[C@@H](c1ccc2c(cnn2-c2ccc(F)cc2)c1)C(C)(C)CNC(=O)NCC(F)(F)F`: the 50% effective concentration (EC50) in assay [1] stood at 501 nM; in assay [4], 87 nM; in assay [6], 118 nM. Also, the values for the Efficacy in assay [2], in assay [3] and in assay [5] were 58%, 85% and 86%, respectively. In addition, the affinity in assay [7], expressed as Ki, was 1.42 nM.

In the case of `CC(CNC(=O)CC(F)(F)F)[C@@H](c1ccccc1)c1ccc2c(cnn2-c2ccc(F)cc2)c1` (stereo in doubt; 3i) [listing 2 of 2 here], the Efficacy stood at 102% in assay [2] and 88% in assay [5].

For `CC(C)(CNC(=O)C(F)(F)F)[C@@H](c1ccccc1)c1ccc2c(cnn2-c2ccc(F)cc2)c1`, the EC50 was more than 10000 nM in assay [1], 124 nM in assay [4] and 725 nM in assay [6]. In addition, the values for the Efficacy in assay [3] and in assay [5] were 39% and 44%, respectively. This compound also had a Ki in assay [7] of 1.74 nM.
